The values that follow come from PMC4245150 (Organometallics, 2014).

In one assay the test system is Caki-1. Briefly: XTT cell viability assay, Caki-1. The class given is cell-based, human. The method in brief: (§1)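 Cells kept in RPMI-1640 with 10% FBS, 1% NEAA and PenStrep at 37 °C, 5% CO2. Seeded at 5000 cells/well in phenol-red-free, antibiotic-free RPMI (10% FBS, 2 mM L-glutamine) and grown 24 h. Test compound was dissolved in 1% DMSO, diluted in water and added at 0.1–200 μM final for 24 or 72 h. XTT was added at 0.3 mg/mL for 4 h, and A450 read. IC50 is the concentration halving proliferation against untreated cells, from ≥2 independent experiments in triplicate.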

In the next assay the test system is HEK-293T. The experiment in a line: XTT cell viability assay, HEK-293T. The class given is cell-based, human. The conditions noted are these: HEK-293T (nontumorigenic). An outline of the steps:
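HEK-293 cells kept in DMEM with 10% FBS, 1% NEAA and PenStrep at 37 °C, 5% CO2. Seeded at 5000 cells/well in phenol-red-free, antibiotic-free DMEM (10% FBS, 2 mM L-glutamine) and grown 24 h. Test compound was dissolved in 1% DMSO, diluted in water and dosed at 0.1–200 μM final for 24 or 72 h. XTT was added at 0.3 mg/mL for 4 h, and A450 read. IC50 is the concentration halving proliferation against untreated cells, from ≥2 independent experiments in triplicate.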

The test system of a further assay is DU145. The experiment in a line: XTT cell viability assay, DU145. The class given is cell-based, human. An outline of the steps: as §1
The next assay concerns UO31. The experiment in a line: XTT cell viability assay, UO31. The class given is cell-based, human. The method in brief: as §1
The test system of another assay is PC3. The experiment in a line: XTT cell viability assay, PC3. The class given is cell-based, human.
Another assay deals with A498. The experiment in a line: XTT cell viability assay, A498. The class given is cell-based, human.
Another assay concerns PI3 kinases. The experiment in a line: HotSpot kinase assay, lipid PI3 kinases. The class given is biochemical. To be noted: IC50 values only plotted in Figure 8.
A further assay relates to panel of 30 kinases. The experiment in a line: HotSpot kinase assay, panel of 30 nonlipid kinases. The class given is biochemical. The conditions noted are these: even at concentrations of 100 μM.
The next assay concerns CT-DNA. The conditions noted are these: physiological pH / pH 7; cited from earlier work.
The next assay relates to PKCι-par6. The conditions noted are these: PKCι-par6 in vitro; cited from earlier work.
In a further assay the test system is plasmid (pBR322) DNA. The experiment in a line: electrophoresis mobility shift assay with plasmid DNA. The class given is binding. To be noted: metal/DNAbp ratios 0.25-2.0, 37 °C, 20 h, pH 7.39. An outline of the steps: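 pBR322 DNA (20 μg/mL) in 5 mM Tris/HCl, 50 mM NaClO4, pH 7.39 incubated with test compound ([…] metal complex/DNAbp) for 20 h at 37 °C in the dark; free DNA and cisplatin-treated DNA as controls. Samples run on 1% agarose gel, 1.5 h at 80 V in Tris-acetate/EDTA, stained 30 min with GelRed.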

For the compound `COc1ccc(C[C]2([Ti+2][C]3(Cc4ccc(OC)cc4)C=CC=C3)C=CC=C2)cc1.[Cl-].[Cl-]` [Titanocene Y], the IC50 is > 200 µM in the assay on Caki-1 (Caki-1, 24 h incubation); 29.4 ± 4.2 µM in the assay with Caki-1 (Caki-1, 72 h incubation); > 200 µM in the assay with HEK-293T (24 h incubation); > 200 µM in the assay on HEK-293T (72 h incubation); > 200 µM with DU145 (DU145, 24 h incubation); 55.2 ± 7.9 µM in the assay on DU145 (DU145, 72 h incubation). The IC50 in the assay with UO31 (UO31, 24 h incubation) is > 200 µM; in the assay on UO31 (UO31, 72 h incubation) it was > 200 µM; in the assay with PC3 (PC3, 24 h incubation), > 200 µM; in the assay with PC3 (PC3, 72 h incubation) it was 58.1 ± 11.2 µM; in the assay on A498 (A498, 24 h incubation), > 200 µM; in the assay on A498 (A498, 72 h incubation) it was > 29.6 µM.

With `[Cl-].[Cl-].[Ti+4].c1cc[cH-]c1.c1cc[cH-]c1` [titanocene dichloride], the half-maximal inhibitory concentration (IC50) is > 200 µM with Caki-1 (Caki-1, 24 h incubation); > 200 µM in the assay with Caki-1 (Caki-1, 72 h incubation); > 200 µM in the assay with HEK-293T (24 h incubation); > 200 µM in the assay on HEK-293T (72 h incubation); > 200 µM in the assay on DU145 (DU145, 24 h incubation); > 200 µM with DU145 (DU145, 72 h incubation). In addition, the 50% inhibitory concentration (IC50) in the assay with UO31 (UO31, 24 h incubation) was > 200 µM; in the assay with UO31 (UO31, 72 h incubation) it was > 200 µM; in the assay with PC3 (PC3, 24 h incubation) it was > 200 µM; with PC3 (PC3, 72 h incubation), > 200 µM; with A498 (A498, 24 h incubation) it was > 200 µM; with A498 (A498, 72 h incubation) it was > 200 µM. In addition, the “inhibition of PI3 kinase family” value with PI3 kinases was “inhibits exclusively protein kinases of the PI3 kinase family at nanomolar concentrations”. Besides, in the assay with panel of 30 kinases, the “inhibition of enzymatic activity of 30 kinases” value is recorded as “did not inhibit the enzymatic activity to levels of 50% or below”. The “interaction with CT-DNA” value with CT-DNA is on record as “does not interact with CT-DNA”.

As to `OC[C@H]1O[C@H]([S-])[C@H](O)[C@@H](O)[C@@H]1O.[Au+]` [aurothioglucose], the IC50 in the assay with PKCι-par6 was ~1 µM.

Consider `O=C(O)CC([S-])C(=O)O.[Au+]` (stereo not shown) [aurothiomalate], for which the half-maximal inhibitory concentration (IC50) in the assay on PKCι-par6 is ~1 µM.

In the case of `O=C(O)C[P+]([Au-][Cl])(c1ccccc1)c1ccccc1` [compound 6, [HOC(O)CH2PPh2AuCl]], the half-inhibitory concentration (IC50) in the assay with Caki-1 (Caki-1, 24 h incubation) was found to be 33.8 ± 2.1 µM; with Caki-1 (Caki-1, 72 h incubation), 23 ± 4.1 µM; in the assay on HEK-293T (24 h incubation), 36.5 ± 3.3 µM; in the assay on HEK-293T (72 h incubation) it was 9.7 ± 2.5 µM; with DU145 (DU145, 24 h incubation), 34.7 ± 1.8 µM; with DU145 (DU145, 72 h incubation) it was 31.3 ± 3.1 µM. In addition, the half-maximal inhibitory concentration (IC50) amounted to 27.3 ± 2.7 µM in the assay with UO31 (UO31, 24 h incubation); 5.2 ± 1.6 µM in the assay on UO31 (UO31, 72 h incubation); 38.2 ± 2.2 µM in the assay on PC3 (PC3, 24 h incubation); 30.2 ± 4.2 µM in the assay on PC3 (PC3, 72 h incubation); 58 ± 11 µM in the assay on A498 (A498, 24 h incubation); 43 ± 4.9 µM in the assay on A498 (A498, 72 h incubation). In the assay with plasmid (pBR322) DNA, the “effect on electrophoretic mobility of plasmid forms” value is recorded as “does not affect the mobility of the faster-running supercoiled form”.

For the compound `N.N.[Cl][Pt][Cl]` [cisplatin], the IC50 in the assay with Caki-1 (Caki-1, 24 h incubation) turned out to be 68.8 ± 0.14 µM; with Caki-1 (Caki-1, 72 h incubation), 29 ± 4.1 µM; with HEK-293T (24 h incubation), 64.4 ± 7.9 µM; in the assay with HEK-293T (72 h incubation), 3.2 ± 0.13 µM; in the assay with DU145 (DU145, 24 h incubation), 44.5 ± 0.33 µM; in the assay on DU145 (DU145, 72 h incubation), 12.1 ± 3.9 µM. Besides, the IC50 is > 100 µM in the assay with UO31 (UO31, 24 h incubation); 8.9 ± 2.7 µM in the assay on UO31 (UO31, 72 h incubation); 92 ± 18 µM in the assay on PC3 (PC3, 24 h incubation); 14 ± 2.3 µM in the assay on PC3 (PC3, 72 h incubation); 74.7 ± 6 µM in the assay on A498 (A498, 24 h incubation); 37.2 ± 4.6 µM in the assay with A498 (A498, 72 h incubation). Moreover, in the assay on plasmid (pBR322) DNA, the “effect on electrophoretic mobility of plasmid forms” value is “decrease in mobility of the CCC form and an increase in mobility of the OC form”.
